In publication PMC2874265 (Journal of Medicinal Chemistry, 2010):

How the values were obtained:
[1] = Mouse intravenous pharmacokinetics; format: in vivo
Outline: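 Mice dosed intravenously, either 3 mg/kg given individually or 2 mg/kg in a cassette. Plasma sampled at 5, 15, 30, 60, 120, 240 and 480 min and concentrations measured by LC/MS/MS. AUC, C0, CL, T1/2 and V calculated from plasma concentrations.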

S. aureus ATCC 29213 = experiment: S. aureus MIC, broth microdilution; format: cell-based; conditions: for MIC: Staphylococcus aureus, ATCC29213, read-out: S. aureus MIC + 2% BSA; for S. aureus MIC: S. aureus ATCC 29213, broth microdilution
Outline: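 Broth microdilution MIC per CLSI recommendations against S. aureus ATCC 29213. Protein-shift runs added 2% w/v bovine serum albumin to the assay. End point reproducible within one 2-fold dilution.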

S. aureus (Smith) = experiment: Murine septicaemia model of staphylococcal infection; format: in vivo; conditions: SC, 3, 10, or 30 mg/kg

| Structure (SMILES) | MIC (S. aureus ATCC 29213) | S. aureus MIC (S. aureus ATCC 29213) | other results |
| --- | --- | --- | --- |
| NC(=O)c1c(F)ccc(OCc2nc3cc(Cl)ccc3s2)c1F [compound 8j] | 2 µg/mL | – | V ([1]; intravenous, 2 mg/kg in a cassette): 5.8 L/kg; AUC ([1]; plasma, iv, 2 mg/kg): 100 ng·h/mL; C0 ([1]; plasma, iv, 2 mg/kg): 500 ng/mL; clearance ([1]; plasma, iv, 2 mg/kg): 315 mL/min/kg; half-life ([1]; plasma, iv, 2 mg/kg): 13 min; survival of infected mice (S. aureus (Smith)): died on day 2 |
| NC(=O)c1c(F)ccc(OCc2nc3cc(Br)ccc3s2)c1F [compound 8d] | – | submicrogram/mL | – |
| CCOc1ccc2sc(COc3ccc(F)c(C(N)=O)c3F)nc2c1 [compound 8b] | 0.5 µg/mL | submicrogram/mL | – |
| COc1cc2nc(COc3ccc(F)c(C(N)=O)c3F)sc2nc1Cl [compound 28d] | > 64 µg/mL | – | – |
| NC(=O)c1c(F)ccc(OCc2nc3cc(C(F)(F)F)ccc3s2)c1F [8e] | – | submicrogram/mL | – |
| CCCc1ccc2sc(COc3ccc(F)c(C(N)=O)c3F)nc2c1 [compound 11] | – | submicrogram/mL | – |
| NC(=O)c1c(F)ccc(OCc2nc3cc(-c4ccccc4)ccc3s2)c1F [compound 8a] | 4 µg/mL | – | – |
